Screening results (PubChem BioAssay)
This is a sample that favours compounds with a hit; in the whole collection about 1.9% have one here.
pCIP destab – compounds decreasing mouse p/CIP protein stability; decrease of EGFP signal, % at 10 µM; F442A p/CIP-EGFP cells, EGFP fluorescence, 16 h; Q05BA5; AID 1984; hit rate 0.01% among 290,000;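 active = EGFP signal decrease of at least 30% at 10 µM or well 3 SD below plate mean, unless failing retest; inactive = the rest, including hits failing retest or dose response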
T cell HTS – T cell immune modulation candidate; 2C CD8+ T cell-vesicle binding, flow cytometry; hits give low values; response (vesicle binding), % at 7 µM; hit rate 0.068% among 330,000;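 active = response, share of CD8 T cells binding vesicles, and their 90th percentile fluorescence all below set limits, cut at about 80% in these data, passing the limit was not always enough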;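 note: values below 100% mean blocked vesicle binding to the CD8+ T cells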
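material = purified 2C TCR transgenic mouse naive CD8+ T cells | controls = Unloaded micro-vesicles (low), QL9 vesicles with 0.7% DMSO (high) | detection = cytometric PE anti-B7-1 and Alexa647 anti-CD8 signals after 1% paraformaldehyde fixation | incubation = binding step 1.5 h, 37 °C, antibody labelling 20 min, ice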
Fh CTSL1 inh – blocks F. hepatica cathepsin L1 in PFM18AAP counter-screen. recombinant F. hepatica cathepsin L1, Z-Leu-Arg-MCA fluorescence. AID 1906. inhibition, % at 5.96 µM. hit rate 0.49% among 300,000;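 active = inhibition above the mean of all tested compounds plus 3 SD, set per screening campaign, cut at about 17% in these data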
IMP-1 inhibitor – inhibitors of Pseudomonas aeruginosa IMP-1 metallo-beta-lactamase; purified IMP-1, nitrocefin hydrolysis, epi-absorbance fluorescence; inhibition, % at 5.6 µM; hit rate 0.45% among 290,000;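 active = inhibition above the mean plus 3 SD of all compounds in the same screening run, cut at about 4.5% in these data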
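System: purified recombinant IMP-1 beta-lactamase. Medium: Zinc- and detergent-supplemented HEPES buffer, pH 7.1. Compound: one 5.6 µM dose […]. Schedule: 15 min preincubation plus 25 min reaction at 25 °C. Technique: Epi-absorbance fluorescence, 480 nm excitation, 530 nm emission.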
UBC9 SUMO inh – blocks human SUMOylation mediated by UBC9; P63279; HTRF SUMOylation assay, SAE1/SAE2 + UBC9, in vitro; inhibition, % at 35 µM; hit rate 0.36% among 290,000; AID 2006; in the data active = inhibition above about 50%, passing the limit was not always enough; inconclusive = no clear call, values can overlap the other calls
Target sequence (P63279 whole entry, looked up): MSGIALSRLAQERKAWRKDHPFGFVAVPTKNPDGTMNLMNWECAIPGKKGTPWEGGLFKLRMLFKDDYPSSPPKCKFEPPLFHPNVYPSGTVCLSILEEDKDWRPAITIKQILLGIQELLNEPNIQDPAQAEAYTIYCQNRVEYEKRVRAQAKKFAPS
VIM-2 inh – blocks Pseudomonas aeruginosa VIM-2 metallo-beta-lactamase | hit rate 0.89% among 290,000 | inhibition, % at 5.6 µM | purified VIM-2, nitrocefin hydrolysis, epi-absorbance fluorescence | AID 1527;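 active = inhibition above the mean of all tested compounds plus 3 SD, cutoff set per screening run, cut at about 7.5% in these data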;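 note: red hydrolysis product quenches plate fluorescence so inhibitors raise well fluorescence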
Each line names hits and unclear results; the compound was inactive in the other large screens.

C=CCc1c(C)nc(N2CCSCC2)[nH]c1=O	none
O=C(CCN1C(=O)/C(=C/c2ccccc2)SC1=S)NC1CCS(=O)(=O)C1 (stereo not given)	none
NS(=O)(=O)c1ccc(Cl)cc1[N+](=O)[O-]	none
COC(=O)c1c(NC(=O)c2ccco2)sc(C(=O)N(C)C)c1C	VIM-2 inh 12.1
CCOC(=O)N1CCC(Nc2c(OCC)c(=O)c2=O)CC1	Fh CTSL1 inh 36.0
COc1cc2c(cc1OC)-c1cc3ccc4c(c3c[n+]1CC2)OCO4	Fh CTSL1 inh 51.5 (no result: UBC9 SUMO inh)
CC12CCC(c3c(CO)nn(-c4ccccc4)c31)C2(C)C (stereo not given)	none
C=CCOc1c(Br)cc(/C=C2/C(=O)ON=C2C)cc1OC	none
CCCCCCC(=O)Nc1nc(C)c(-c2csc(Nc3cc(OC)ccc3OC)n2)s1	IMP-1 inhibitor 10
CCOc1ccc(NC(=O)CN(C)C(=O)C2CC(=O)N(Cc3ccco3)C2)cc1OCC (stereo not given)	none (no result: pCIP destab, Fh CTSL1 inh, IMP-1 inhibitor, UBC9 SUMO inh, VIM-2 inh)
O=C(Nc1ccccc1)Nc1n[nH]c2nnc(-c3ccccc3)c(-c3ccccc3)c12	IMP-1 inhibitor 20.9
NC(=O)c1ccsc1NC(=O)c1ccc(S(=O)(=O)N2CCCCC2)cc1	Fh CTSL1 inh 37.2
COc1cccc(Nc2cc(C)nc3nc(C)nn23)c1	VIM-2 inh 10.8
O=C(NNC(=O)c1csc(-c2cnccc2C(F)(F)F)n1)c1ccc(C(F)(F)F)cc1	Fh CTSL1 inh 22.7
COC(=O)C1=NN(c2cccc3ccccc23)C2C(=O)N(c3ccccc3OC)C(=O)C12 (stereo not given)	Fh CTSL1 inh 19.0
COc1ccccc1NC1=C(Cl)C(=O)N(C2CCCCC2)C1=O	none
CC1CCC2(CC1)NC(=O)N(NC(=O)CCl)C2=O (stereo not given)	Fh CTSL1 inh 17
CC1(C)CC[C@]2(CO)CC[C@]3(C)C(=CCC4[C@@]5(C)CC[C@H](O)[C@@](C)(CO)C5CC[C@]43C)[C@@H]2C1 (stereo not given in full)	none (no result: pCIP destab, Fh CTSL1 inh, IMP-1 inhibitor, UBC9 SUMO inh, VIM-2 inh)
CN(C)C(=O)N1CCN(S(=O)(=O)c2ccc3ccccc3c2)CC1	none
O=C(OCC(=O)N1CCOCC1)c1cccc(S(=O)(=O)Nc2ccc(F)cc2)c1	none (no result: pCIP destab, Fh CTSL1 inh, IMP-1 inhibitor, UBC9 SUMO inh, VIM-2 inh)
Cc1ccc(/C=C2\SC(=S)N(C3CCS(=O)(=O)C3)C2=O)o1 (stereo not given)	none
CN1CCN(C(=O)c2ccccc2NC(=O)c2sc3ccccc3c2Cl)CC1	none
Cc1nn2cc(-c3ccccc3)nc2[nH]c1=O	UBC9 SUMO inh 68.3
Cc1ccsc1C=Nc1ccc(O)cc1	Fh CTSL1 inh 102 (no result: UBC9 SUMO inh)
O=C(CN1C(=O)/C(=C/c2ccco2)SC1=S)NC1CCS(=O)(=O)C1 (stereo not given)	IMP-1 inhibitor 5.6
CCCCC(=O)Nc1ccc(NCc2ccc(C)s2)cc1	none
COc1ccc(/C=C/C(=O)c2ccccc2O)cc1	none
Nc1ccc(N2CCN(c3ccc(F)cc3)CC2)cc1	none
Cc1ncc(CO)c2c1Oc1nc(-c3ccccc3F)nc(SCC(=O)N(C)c3ccccc3)c1C2	none
O=C(c1ccc2nc(-c3ccco3)c(-c3ccco3)nc2c1)N1CCN(c2ccccc2)CC1	UBC9 SUMO inh 73
CC1(C(=O)N/N=C/c2ccc3c(c2)OCO3)CC1(Br)Br (stereo not given)	none
O=C(NCCCN1CCCC1=O)c1ccc(S(=O)(=O)Nc2cccc(C(F)(F)F)c2)cc1	none (no result: pCIP destab, IMP-1 inhibitor, UBC9 SUMO inh, VIM-2 inh)
O=C(CSc1ccc2nnc(-c3ccccn3)n2n1)Nc1ccccc1	none
O=C(C1CCN(c2ncnc3c2nc2n3CCCCC2)CC1)N1CCN(c2cccc(Cl)c2)CC1	none
CCOC(CNC(=O)c1cccc([N+](=O)[O-])c1)OCC	Fh CTSL1 inh 37.5
CCOC(=O)[C@H]1O[C@@H]1C(=O)N[C@@H](CC(C)C)C(=O)NCCC(C)C	Fh CTSL1 inh 105.7
CSc1nc(N2CCOCC2)c2sccc2n1	VIM-2 inh 8.1
CC(C)(C)N=C1NN=C(c2ccc(Cl)cc2)CS1	Fh CTSL1 inh 21
N=C1/C(=C\c2ccc(-c3ccc(C(=O)O)cc3)o2)C(=O)N=C2SC=C(c3ccccc3)N12	IMP-1 inhibitor 10.9 (no result: T cell HTS, Fh CTSL1 inh)
O=C(CN1CCN(c2ccccn2)CC1)Nc1ccc(OC(F)(F)F)cc1	IMP-1 inhibitor 6.1
COc1cc2c(cc1/C=C/C(=O)O)OC(C)C2 (stereo not given)	IMP-1 inhibitor 9.2, UBC9 SUMO inh 55.2
Cc1[nH][nH]c(=O)c1C(c1c(C)[nH][nH]c1=O)c1cn(Cc2ccccc2Cl)c2ccccc12	UBC9 SUMO inh 70.0 (no result: T cell HTS, Fh CTSL1 inh)
O=C(COc1ncnc2c(Cl)cc(Cl)cc12)Nc1cc([N+](=O)[O-])ccc1Cl	none
CC(C(=O)Nc1ccc(C(=O)O)c(O)c1)N1C(=O)/C(=C\c2ccco2)SC1=S (stereo not given)	UBC9 SUMO inh 57.0
Cc1ccccc1NC1=C(Cl)C(=O)N(C2CCCCC2)C1=O	IMP-1 inhibitor 8.2
CCCc1cc(C(=O)OC)c(NC(=O)CCCC(=O)O)s1	none
Cc1ccc(CSc2ncnc3c2cnn3Cc2ccccc2)cc1	IMP-1 inhibitor 6.7
CCC(C)(CN(C)C)OC(=O)c1ccccc1 (stereo not given)	none (no result: pCIP destab, IMP-1 inhibitor, UBC9 SUMO inh, VIM-2 inh)
CCOc1ccc(Nc2cc(C)nc3nc(C)nn23)cc1	VIM-2 inh 8.4
Cc1cccc(-n2c(=O)[nH]c3c(C(N)=O)nc(C(C)C)nc32)c1	Fh CTSL1 inh 17.5
O=C(NNC(=S)NC1CC2C=CC1C2)c1cccnc1 (stereo not given)	none
CC(C)c1ccc(/C=C(\NC(=O)c2ccccc2)C(=O)NCCN2CCOCC2)cc1	none
O=C(NCC(c1ccco1)N1CCN(c2ccccc2)CC1)C(=O)NC1CCCCC1 (stereo not given)	none (no result: pCIP destab, IMP-1 inhibitor, UBC9 SUMO inh, VIM-2 inh)
CC(CN1CCCCC1)OC(=O)COc1ccc(Br)cc1 (stereo not given)	none
CC1(C)CC(=O)C(C2C3=C(CC(C)(C)CC3=O)Oc3ccccc32)=C(O)C1 (stereo not given)	Fh CTSL1 inh 17
COc1ccc(S(=O)(=O)Nc2ccc(F)c(F)c2)cc1Cl	IMP-1 inhibitor 4.6
O=C(CN1C(=O)C2C3C=CC(C3)C2C1=O)Nc1ccc2nccnc2c1 (stereo not given)	Fh CTSL1 inh 20.3
O=C1Nc2ccc(Br)cc2/C1=C/C1CC=CCC1 (stereo not given)	Fh CTSL1 inh 28
CN(C)S(=O)(=O)c1ccc(C(=O)NCCc2ccco2)cc1	T cell HTS 66
Cc1oc(=O)c(NC(=O)c2ccc(Cl)cc2)cc1C(=O)c1ccccc1	Fh CTSL1 inh 19
COc1ccc2c(c1)[nH]c1c(=O)n(/N=C/c3ccc(OC)c(CN4CCCC4)c3)cnc12	none
CC1=C(C#N)C(=O)N(C2CCS(=O)(=O)C2)C(=O)/C1=C\c1ccc(C)o1 (stereo not given)	UBC9 SUMO inh 61.2
Clc1ccc(OCCSc2ncccn2)c2ccccc12	none
Cc1sc2nc(CN(C(=O)NCc3ccccc3)C3CCCC3)[nH]c(=O)c2c1C	none
CC(C)C[C@@H](CN1C(=O)C(=O)NC[C@@H]1CC(C)C)NC(=O)Cc1ccccc1	none (no result: pCIP destab, Fh CTSL1 inh, IMP-1 inhibitor, UBC9 SUMO inh, VIM-2 inh)
